Experimental data from ChEMBL document CHEMBL3352282, “Design and synthesis of novel azapeptide activators of apoptosis mediated by caspase-9 in cancer cells” (Bioorg Med Chem Lett, 2014).
Active and inactive are the calls of the source. No cut-off for these calls is given here.

How the values were obtained:
MDA-MB-231 [1] = experiment: Induction of cell death in serum starved human MDA-MB-231 cells at 50 uM after 16 hrs by trypan blue dye exclusion assay; format: functional
In short: (§1)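 Breast cancer line serum-starved 6 h, then exposed to compound (DMSO vehicle) for 16 h at a final 50 µM or 100 µM. Cells trypsinized, stained with Trypan blue and counted. Cell death expressed as percentage, relative to vehicle. Mean ± SEM of three independent experiments, paired comparison to DMSO control.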

MDA-MB-231 [2] = experiment: Induction of apoptosis in serum starved human MDA-MB-231 cells assessed as caspase-3 activation at 50 uM after 16 hrs by Western blotting method; format: functional, cell-based
In short: (§2)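 MDA-MB-231 cells serum-starved 6 h, then exposed to DMSO vehicle, etoposide, AVPI-NH₂ or analogs at one final concentration (50 or 100 µM, per line), harvested; caspase-3 and caspase-9 activation assessed by Western blotting. Quantification as mean ± SEM of three independent experiments.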

MDA-MB-231 [3] = experiment: Induction of apoptosis in serum starved human MDA-MB-231 cells assessed as caspase-9 activation at 50 uM after 16 hrs by Western blotting method; format: functional, cell-based; in short: as §2
MDA-MB-231 [4] = experiment: Induction of cell death in serum starved human MDA-MB-231 cells at 100 uM after 16 hrs by trypan blue dye exclusion assay; format: functional; in short: as §1
MDA-MB-231 [5] = experiment: Induction of apoptosis in serum starved human MDA-MB-231 cells assessed as caspase-3 activation at 100 uM after 16 hrs by Western blotting method; format: functional, cell-based; in short: as §2
MDA-MB-231 [6] = experiment: Induction of apoptosis in serum starved human MDA-MB-231 cells assessed as caspase-9 activation at 100 uM after 16 hrs by Western blotting method; format: functional, cell-based; in short: as §2
MDA-MB-231 [7] = experiment: Induction of apoptosis in serum starved human MDA-MB-231 cells assessed as caspase-9 activation after 16 hrs by Western blotting method; format: functional, cell-based; details: MDA-MB-231, 16 h
In short: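 MDA-MB-231 cells serum-starved 6 h, treated 16 h across a concentration series (about 12.5–125 µM), harvested; total and cleaved caspase-9 immunoblotted and quantified. Mean ± SEM of two independent experiments; significance versus paired DMSO condition.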

COc1cc([C@@H]2c3cc4c(cc3[C@@H](O[C@@H]3O[C@@H]5CO[C@@H](C)O[C@H]5[C@H](O)[C@H]3O)[C@H]3COC(=O)[C@H]23)OCO4)cc(OC)c1O [ETOPOSIDE]
Activity (MDA-MB-231 [1]): 50% | Activity (MDA-MB-231 [2]): Active | Activity (MDA-MB-231 [3]): inactive

C[C@H](N)C(=O)NN(Cc1ccccc1)C(=O)N1CCC[C@H]1C(=O)NC(c1ccccc1)c1ccccc1
Activity (MDA-MB-231 [4]): 50% | Activity (MDA-MB-231 [1]): Active | Activity (MDA-MB-231 [5]): Active | Activity (MDA-MB-231 [2]): Active | Activity (MDA-MB-231 [6]): Active | Activity (MDA-MB-231 [3]): Active | EC50 (MDA-MB-231 [7]): 50.2 µM

C[C@H](N)C(=O)NNC(=O)N1CCC[C@H]1C(=O)NC(c1ccccc1)c1ccccc1
Activity (MDA-MB-231 [4]): 50% | Activity (MDA-MB-231 [1]): Active | Activity (MDA-MB-231 [5]): Active | Activity (MDA-MB-231 [6]): Active | EC50 (MDA-MB-231 [7]): 73.4 µM

C=CCN(NC(=O)[C@H](C)N)C(=O)N1CCC[C@H]1C(=O)NC(c1ccccc1)c1ccccc1
Activity (MDA-MB-231 [4]): 50% | Activity (MDA-MB-231 [1]): inactive | Activity (MDA-MB-231 [5]): Active | Activity (MDA-MB-231 [6]): Active

C#CCN(NC(=O)[C@H](C)N)C(=O)N1CCC[C@H]1C(=O)NC(c1ccccc1)c1ccccc1
Activity (MDA-MB-231 [4]): 50% | Activity (MDA-MB-231 [1]): inactive | Activity (MDA-MB-231 [5]): Active | Activity (MDA-MB-231 [6]): Active

C[C@H](N)C(=O)NN(C)C(=O)N1CCC[C@H]1C(=O)NC(c1ccccc1)c1ccccc1
Activity (MDA-MB-231 [4]): 50% | Activity (MDA-MB-231 [1]): Active | Activity (MDA-MB-231 [5]): Active | Activity (MDA-MB-231 [6]): Active
